These results are taken from ChEMBL document CHEMBL1135438, “Synthesis and pharmacological characterization of novel analogues of the nicotinic acetylcholine receptor agonist (+/-)-UB-165” (J Med Chem, 2002).

For assay [1], the target named is T1, Neuronal acetylcholine receptor; alpha3/beta4 (Rattus norvegicus, UniProt P04757+P12392). The assay can be described thus: Activation potency at Nicotinic acetylcholine receptor alpha3beta4, expressed as concentration required to achieve a half maximal activation. The assay is classed as protein-complex assay. In outline:
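Rat α3β4 nAChR stably expressed in L cells, induced 7–10 days with 1 μM dexamethasone; cells loaded with 5 μM fluo-3 (1 h, room temperature, dark). Agonist given in high-calcium buffer (75 mM CaCl2, pH 7.4), fluorescence followed 16 s.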

The target in assay [2] is T1, Neuronal acetylcholine receptor; alpha3/beta4. Briefly: Binding affinity at rat brain Nicotinic acetylcholine receptor alpha3-beta4.
The nature of assay [3]: Compound was tested for its potency at Nicotinic acetylcholine receptor alpha3-beta4 relative to that of Nicotinic acetylcholine receptor alpha4-beta2.
The target in assay [4] is Neuronal acetylcholine receptor subunit alpha-7 (Rattus norvegicus, UniProt Q05941). Briefly: Binding affinity at rat brain Nicotinic acetylcholine receptor alpha7.
Neuronal acetylcholine receptor subunit alpha-7, sequence (Q05941 whole entry): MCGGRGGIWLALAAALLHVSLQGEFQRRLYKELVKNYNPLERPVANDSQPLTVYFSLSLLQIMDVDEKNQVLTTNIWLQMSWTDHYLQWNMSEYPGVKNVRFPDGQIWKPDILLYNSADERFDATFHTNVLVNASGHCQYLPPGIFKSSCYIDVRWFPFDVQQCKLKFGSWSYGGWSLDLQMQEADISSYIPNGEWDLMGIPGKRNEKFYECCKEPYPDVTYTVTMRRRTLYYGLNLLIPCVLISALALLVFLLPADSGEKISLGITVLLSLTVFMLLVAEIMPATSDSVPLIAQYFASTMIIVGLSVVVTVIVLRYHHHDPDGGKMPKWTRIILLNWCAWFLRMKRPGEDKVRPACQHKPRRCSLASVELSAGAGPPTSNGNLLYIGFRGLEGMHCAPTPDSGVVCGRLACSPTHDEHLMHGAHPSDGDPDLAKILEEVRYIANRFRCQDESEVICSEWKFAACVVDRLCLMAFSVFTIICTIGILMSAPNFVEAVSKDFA
In assay [5] the target is Neuronal acetylcholine receptor; alpha4/beta2 (Rattus norvegicus, UniProt P09483+P12390). The assay can be described thus: Binding affinity at rat brain Nicotinic acetylcholine receptor alpha4-beta2. In outline:
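Rat brain P2 membranes (250 μg protein) competed against 10 nM (–)-[3H]nicotine, 30 min room temperature then 1 h at 4 °C; filtration. Nonspecific binding with 1 mM (–)-nicotine.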

Assay [6] deals with Neuronal acetylcholine receptor subunit alpha-7 (Rattus norvegicus) (UniProt Q05941). The assay can be described thus: Compound was tested for its potency at Nicotinic acetylcholine receptor alpha-7 relative to that of Nicotinic acetylcholine receptor alpha4-beta2.
Neuronal acetylcholine receptor subunit alpha-7 (Rattus norvegicus), sequence (Q05941 whole entry): as above
The nature of assay [7]: Ratio of Ki (binding affinity) relative to activation potency.

For orientation: EC50 means the concentration at which the effect is half-maximal. Lower therefore signals greater potency. One may read the Ki as a dissociation constant, usually derived from enzyme kinetics or from competition with a known ligand. A low value points to higher affinity.

T1 sequence (P04757 whole entry): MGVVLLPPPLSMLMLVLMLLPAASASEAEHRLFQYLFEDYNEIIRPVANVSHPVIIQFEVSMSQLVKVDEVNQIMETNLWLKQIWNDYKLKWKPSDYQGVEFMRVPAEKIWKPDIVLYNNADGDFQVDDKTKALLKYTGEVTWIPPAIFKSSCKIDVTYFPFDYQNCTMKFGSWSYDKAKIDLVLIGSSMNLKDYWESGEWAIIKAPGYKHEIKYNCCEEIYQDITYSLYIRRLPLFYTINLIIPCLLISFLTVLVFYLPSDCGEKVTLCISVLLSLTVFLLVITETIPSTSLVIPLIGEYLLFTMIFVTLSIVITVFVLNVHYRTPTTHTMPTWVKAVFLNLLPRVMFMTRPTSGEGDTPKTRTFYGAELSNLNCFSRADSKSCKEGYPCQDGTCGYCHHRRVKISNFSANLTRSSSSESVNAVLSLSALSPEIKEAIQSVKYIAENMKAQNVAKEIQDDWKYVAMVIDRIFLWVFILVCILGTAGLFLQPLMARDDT
T1 sequence (P12392 whole entry): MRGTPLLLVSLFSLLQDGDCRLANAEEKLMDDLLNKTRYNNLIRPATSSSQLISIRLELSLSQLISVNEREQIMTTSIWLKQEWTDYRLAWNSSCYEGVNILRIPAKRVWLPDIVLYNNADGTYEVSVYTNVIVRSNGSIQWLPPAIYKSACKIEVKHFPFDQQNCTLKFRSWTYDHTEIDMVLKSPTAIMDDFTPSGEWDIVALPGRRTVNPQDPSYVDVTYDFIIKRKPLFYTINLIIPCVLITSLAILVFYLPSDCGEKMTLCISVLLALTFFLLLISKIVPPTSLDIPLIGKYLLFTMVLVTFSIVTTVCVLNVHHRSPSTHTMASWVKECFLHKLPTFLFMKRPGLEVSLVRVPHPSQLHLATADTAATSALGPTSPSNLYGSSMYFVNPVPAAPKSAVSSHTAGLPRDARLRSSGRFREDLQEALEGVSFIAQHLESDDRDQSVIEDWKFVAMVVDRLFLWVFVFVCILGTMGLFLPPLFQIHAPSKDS
Neuronal acetylcholine receptor; alpha4/beta2, sequence (P09483 whole entry): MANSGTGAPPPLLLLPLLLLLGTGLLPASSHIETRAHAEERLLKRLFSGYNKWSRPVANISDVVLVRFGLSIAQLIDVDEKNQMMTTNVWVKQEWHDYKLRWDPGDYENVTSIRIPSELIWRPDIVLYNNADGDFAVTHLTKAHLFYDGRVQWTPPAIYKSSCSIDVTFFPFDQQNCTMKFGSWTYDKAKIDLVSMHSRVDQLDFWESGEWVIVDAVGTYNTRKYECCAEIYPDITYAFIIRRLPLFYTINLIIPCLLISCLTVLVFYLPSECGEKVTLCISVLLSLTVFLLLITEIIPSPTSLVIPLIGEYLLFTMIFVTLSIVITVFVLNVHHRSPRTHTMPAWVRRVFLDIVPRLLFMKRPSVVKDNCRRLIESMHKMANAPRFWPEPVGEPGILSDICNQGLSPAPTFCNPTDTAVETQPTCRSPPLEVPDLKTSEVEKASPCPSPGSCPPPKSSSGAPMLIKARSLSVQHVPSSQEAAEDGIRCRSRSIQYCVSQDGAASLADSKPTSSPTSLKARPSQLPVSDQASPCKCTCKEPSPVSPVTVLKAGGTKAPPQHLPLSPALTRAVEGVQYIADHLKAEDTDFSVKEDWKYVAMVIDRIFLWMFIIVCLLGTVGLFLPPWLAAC
Neuronal acetylcholine receptor; alpha4/beta2, sequence (P12390 whole entry): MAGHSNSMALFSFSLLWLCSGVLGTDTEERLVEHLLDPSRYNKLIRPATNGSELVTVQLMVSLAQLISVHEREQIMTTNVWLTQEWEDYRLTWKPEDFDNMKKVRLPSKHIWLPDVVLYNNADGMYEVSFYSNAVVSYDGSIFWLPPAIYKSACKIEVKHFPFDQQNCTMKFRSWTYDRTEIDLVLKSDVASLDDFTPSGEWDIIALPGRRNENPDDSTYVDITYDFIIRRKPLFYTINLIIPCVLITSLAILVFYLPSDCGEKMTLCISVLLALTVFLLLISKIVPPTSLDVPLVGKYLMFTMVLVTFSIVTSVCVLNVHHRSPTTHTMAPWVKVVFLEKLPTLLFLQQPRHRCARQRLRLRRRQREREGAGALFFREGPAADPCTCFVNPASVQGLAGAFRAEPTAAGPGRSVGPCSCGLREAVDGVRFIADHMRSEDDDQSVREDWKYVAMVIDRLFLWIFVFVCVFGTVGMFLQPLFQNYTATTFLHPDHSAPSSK

In assay [1], `C1=C(c2ccncc2)C2CC[C@H](CC1)N2` gave an EC50 of more than 100 µM. The Ki was 22 µM in assay [2], more than 50 µM in assay [4] and 11 µM in assay [5]. Besides, the Affinity ratio in assay [3] is 2.
`C1=C(c2ccccn2)C2CC[C@H](CC1)N2` showed a concentration giving a half-maximal response (EC50) in assay [1] of more than 100 µM. Moreover, the Affinity ratio in assay [6] was determined as 31; in assay [3] it was 6.8. The results for the Ki in assay [2] and in assay [4] were 10.5 µM and 47.5 µM, respectively.
`C1=C(c2cccnn2)C2CC[C@H](CC1)N2` displayed an EC50 in assay [1] of 4.19 µM. For the same compound, the Affinity ratio in assay [6] is 118; in assay [3] it was 20. The Ki in assay [2] was 0.306 µM; in assay [4] it was 0.0684 µM; in assay [5], 0.0026 µM. Besides, the Ratio in assay [7] came to 14.
For the compound `Clc1ccc(C2=CCCC3CCC2N3)cn1` (racemic), affinity in assay [4] was put at a Ki of 2.76 µM.
Turning to `C1=C(c2cccnc2)C2CC[C@H](CC1)N2`, the Ki in assay [4] worked out at 0.089 µM; in assay [5], 0.00043 µM.
On to `C1=C(c2cnccn2)C2CC[C@H](CC1)N2`, for which the EC50 in assay [1] was more than 100 µM. In addition, the values for the Affinity ratio in assay [6] and in assay [3] were 100 and 49, respectively. Moreover, the Ki in assay [2] is 2.85 µM; in assay [4], 5.77 µM; in assay [5], 0.058 µM.
Turning to `C1=C(c2cncnc2)C2CC[C@H](CC1)N2`, in assay [1], the EC50 was 3.89 µM. The Affinity ratio in assay [6] was found to be 696; in assay [3], 96. For the same compound, the Ki in assay [2] was 0.236 µM; in assay [4], 1.71 µM; in assay [5], 0.00245 µM. Moreover, the Ratio in assay [7] amounted to 16.
